Tests used:
[1] = molecular target: Human immunodeficiency virus type 1 reverse transcriptase (Human immunodeficiency virus 1, UniProt Q72547); assay: Inhibition of wild type HIV-1 NL4-3 reverse transcriptase using random mRNA as template and GADPH as primer measured at 42 degreeC for 5 mins, 95 degreeC for 10sec and 60 degreeC for 60 sec by qRT-PCR analysis
[2] = molecular target: Human immunodeficiency virus type 1 protease (Human immunodeficiency virus 1, UniProt Q72874); assay: Inhibition of wild type HIV1 protease expressed in Escherichia coli using Arg-Glu (EDANS)-Ser-Gln-Asn-Tyr-Pro-Ile-Val-Gln-Lys(DABCYL)-Arg as substrate preincubated for 20 to 30 mins followed by substrate addition and measured for 10 mins by FRET assay
In short: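 Recombinant HIV-1 PR was expressed in E. coli and purified. It was mixed with inhibitor (DMSO stock) for 20–30 min at room temperature before addition of the EDANS/DABCYL-labelled peptide. Buffer: 0.1 M sodium acetate, 1 M NaCl, 1 mM EDTA, 1 mM DTT, 2% DMSO, 1 mg/mL BSA, pH 4.7. Triplicate; mean of three independent experiments.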

[3] = test system: Human immunodeficiency virus 1; assay: Antiviral activity against HIV1 NL4-3 Env-deficient VSV-G pseudotyped virus infected in human SUP-T1 cells assessed as inhibition of late stage viral production when host cells were infected with compound pretreated viral particles at 10 uM measured after 48 hrs by luciferase assay relative to control; assay type: functional; conditions: Human immunodeficiency virus 1, NL4-3, SUP-T1
In short: (§1)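 Late-stage assay: VSV-G pseudotyped HIV-1 was made by co-transfecting 293T cells with pNL4-3-E⁻R⁻ (or DRV-resistant variants) plus pHCMV-G. Inhibitors in DMSO were added to the medium 5 h post-transfection. After 48 h at 37 °C, supernatant virus infected SupT1 cells for 48 h, and luciferase was read in the newly infected cells. Quintuplicate; inhibition at one fixed concentration and EC50.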

[4] = test system: Human immunodeficiency virus 1; assay: Antiviral activity against HIV1 NL4-3 VSV-G pseudotyped virus infected in human SUP-T1 cells assessed as inhibition of early stage viral production at 10 uM measured after 48 hrs by luciferase assay relative to control; assay type: functional; conditions: Human immunodeficiency virus 1, NL4-3, SUP-T1
In short: (§2)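 Early-stage assay: SupT1 cells (1 × 10⁵/mL) were infected with VSV-G-pseudotyped HIV-1(NL4-3), and compounds were added afterward, with final DMSO held at 1% (v/v). After 48 h the cells were lysed and firefly luciferase activity was measured. Quintuplicate; inhibition at one fixed concentration and EC50.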

[5] = test system: Human immunodeficiency virus 1; assay: Antiviral activity against HIV1 NL4-3 Env-deficient VSV-G pseudotyped virus infected in human SUP-T1 cells assessed as inhibition of late stage viral production when host cells were infected with compound pretreated viral particles measured after 48 hrs by luciferase assay; assay type: functional, organism-based; conditions: Human immunodeficiency virus 1, NL4-3, SUP-T1; in short: as §1
[6] = test system: Human immunodeficiency virus 1; assay: Antiviral activity against HIV1 NL4-3 VSV-G pseudotyped virus infected in human SUP-T1 cells assessed as inhibition of early stage viral production measured after 48 hrs by luciferase assay; assay type: functional, organism-based; conditions: Human immunodeficiency virus 1, NL4-3, SUP-T1, 48 h; in short: as §2
[7] = Ratio of antiviral activity against HIV1 NL4-3 Env-deficient VSV-G pseudotyped virus infected in human SUP-T1 cells assessed as inhibition of late stage viral production when host cells were infected with compound pretreated viral particles to antiviral activity against HIV1 NL4-3 VSV-G pseudotyped virus infected in human SUP-T1 cells assessed as inhibition of early stage viral production; assay type: functional, Human immunodeficiency virus 1
In short: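 Ratio taken from single-round VSV-G pseudotyped HIV-1(NL4-3) luciferase assays in SupT1 cells (quintuplicate). It is late-stage inhibition (compound given to producer 293T cells after transfection) divided by early-stage inhibition (compound added after SupT1 infection), or the reverse.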

Row | SMILES | IC50 [1] | IC50 [2] | further results
1 | COc1ccc(S(=O)(=O)N(C[C@@H](O)[C@H](Cc2ccccc2)NC(=O)CCc2cc(OC)c(O)cc2OC)C(C)C)cc1 | 299 nM | 70.1 nM | 
2 | COc1cc(/C=C/C(=O)N[C@@H](Cc2ccccc2)[C@H](O)CN(CC(C)C)S(=O)(=O)c2ccc(SC)cc2)cc(OC)c1O | 51.5 nM | 65.1 nM | 
3 | COc1ccc(S(=O)(=O)N(CC(C)C)C[C@@H](O)[C@H](Cc2ccccc2)NC(=O)CCc2cc(OC)c(O)cc2OC)cn1 | 2.97 nM | 42.2 nM | 
4 | COc1ccc(S(=O)(=O)N(C[C@@H](O)[C@H](Cc2ccccc2)NC(=O)/C=C/c2cc(OC)c(O)c(OC)c2)C(C)C)cc1 | 199 nM | 527 nM | 
5 | COc1ccc(S(=O)(=O)N(C[C@@H](O)[C@H](Cc2ccccc2)NC(=O)/C=C/c2ccc(O)c(O)c2)C(C)C)cc1 | 53.5 nM | 54 nM | 
6 | COc1cc(CCC(=O)N[C@@H](Cc2ccccc2)[C@H](O)CN(CC(C)C)S(=O)(=O)c2ccc(N)cc2)c(OC)cc1O | 113 nM | 68.9 nM | 
7 | COc1ccc(S(=O)(=O)N(C[C@@H](O)[C@H](Cc2ccccc2)NC(=O)CCc2ccc(O)c(OC)c2)C(C)C)cc1 | 40.5 nM | 9.56 nM | 
8 | COc1ccc(S(=O)(=O)N(CC(C)C)C[C@@H](O)[C@H](Cc2ccccc2)NC(=O)CCc2ccc(O)c(OC)c2)cn1 | 241 nM | 0.16 nM | 
9 | CC(C)CN(C[C@@H](O)[C@H](Cc1ccccc1)NC(=O)O[C@H]1CO[C@H]2OCC[C@H]21)S(=O)(=O)c1ccc(N)cc1 |  |  | inhibition at 10 µM [3]: 99%; inhibition at 10 µM [4]: 2%
10 | O=C1Nc2ccc(Cl)cc2[C@@](C#CC2CC2)(C(F)(F)F)O1 [EFAVIRENZ] |  |  | inhibition at 10 µM [3]: 15%; inhibition at 10 µM [4]: 85%
11 | COc1ccc(S(=O)(=O)N(C[C@@H](O)[C@H](Cc2ccccc2)NC(=O)CCc2ccc(O)c(O)c2)C(C)C)cc1 | 20.5 nM | 1.47 nM | 
12 | COc1cc(CCC(=O)N[C@@H](Cc2ccccc2)[C@H](O)CN(CC(C)C)S(=O)(=O)c2ccc(SC)cc2)ccc1O | 3.5 nM | 7.73 nM | 
13 | CSc1ccc(S(=O)(=O)N(CC(C)C)C[C@@H](O)[C@H](Cc2ccccc2)NC(=O)/C=C/c2ccc(O)c(O)c2)cc1 | 21.5 nM | 16.2 nM | 
14 | COc1cc(CCC(=O)N[C@@H](Cc2ccccc2)[C@H](O)CN(CC(C)C)S(=O)(=O)c2ccc(SC)cc2)c(OC)cc1O | 60.7 nM | 89.8 nM | 
15 | COc1ccc(S(=O)(=O)N(CC(C)C)C[C@@H](O)[C@H](Cc2ccccc2)NC(=O)/C=C/c2ccc(O)c(OC)c2)cn1 | 124 nM | 2.42 nM | 
16 | CC(C)CN(C[C@@H](O)[C@H](Cc1ccccc1)NC(=O)/C=C/c1ccc(O)c(O)c1)S(=O)(=O)c1ccc(N)cc1 | 7.5 nM | 0.2 nM | 
17 | COc1ccc(S(=O)(=O)N(CC(C)C)C[C@@H](O)[C@H](Cc2ccccc2)NC(=O)CCc2ccc(O)c(O)c2)cn1 | 2.5 nM | 0.081 nM | 
18 | COc1ccc(S(=O)(=O)N(C[C@@H](O)[C@H](Cc2ccccc2)NC(=O)/C=C/c2ccc(O)c(O)c2)C2CC2)cc1 | 31.5 nM | 19.5 nM | 
19 | CC(C)CN(C[C@@H](O)[C@H](Cc1ccccc1)NC(=O)CCc1ccc(O)c(O)c1)S(=O)(=O)c1ccc(N)cc1 | 9.5 nM | 0.56 nM | 
20 | COc1cc(CCC(=O)N[C@@H](Cc2ccccc2)[C@H](O)CN(CC(C)C)S(=O)(=O)c2ccc(N)cc2)ccc1O | 31.5 nM | 0.58 nM | 
21 | CCCN(C[C@@H](O)[C@H](Cc1ccccc1)NC(=O)CCc1ccc(O)c(O)c1)S(=O)(=O)c1ccc(OC)cc1 | 7.5 nM | 0.54 nM | 
22 | COc1ccc(S(=O)(=O)N(C[C@@H](O)[C@H](Cc2ccccc2)NC(=O)/C=C/c2cc(OC)c(O)c(OC)c2)C2CC2)cc1 | 33.5 nM | 294 nM | 

Row | SMILES | IC50 [1] | IC50 [2] | further results
23 | COc1ccc(S(=O)(=O)N(C[C@@H](O)[C@H](Cc2ccccc2)NC(=O)CCc2ccc(O)c(OC)c2)C2CC2)cc1 | 285 nM | 32.5 nM | 
24 | COc1ccc(S(=O)(=O)N(CC(C)C)C[C@@H](O)[C@H](Cc2ccccc2)NC(=O)CCc2ccc(O)c(OC)c2)cc1 | 206 nM | 1.1 nM | 
25 | COc1ccc(S(=O)(=O)N(CC(C)C)C[C@@H](O)[C@H](Cc2ccccc2)NC(=O)/C=C/c2ccc(O)c(O)c2)cc1 | 40.8 nM | 0.16 nM | 
26 | CCCN(C[C@@H](O)[C@H](Cc1ccccc1)NC(=O)CCc1ccc(O)c(OC)c1)S(=O)(=O)c1ccc(OC)cc1 | 234 nM | 1.7 nM | 
27 | CSc1ccc(S(=O)(=O)N(CC(C)C)C[C@@H](O)[C@H](Cc2ccccc2)NC(=O)CCc2ccc(O)c(O)c2)cc1 | 0.43 nM | 2.02 nM | inhibition at 10 µM [3]: 97%; EC50 [5]: 2310 nM; inhibition at 10 µM [4]: 68%; EC50 [6]: 8320 nM; Ratio [7]: 1.43
28 | COc1ccc(S(=O)(=O)N(CC(C)C)C[C@@H](O)[C@H](Cc2ccccc2)NC(=O)/C=C/c2cc(OC)c(O)c(OC)c2)cc1 | 125 nM | 13.1 nM | 
29 | COc1cc(/C=C/C(=O)N[C@@H](Cc2ccccc2)[C@H](O)CN(CC(C)C)S(=O)(=O)c2ccc(N)cc2)cc(OC)c1O | 1.5 nM | 144 nM | inhibition at 10 µM [3]: 30%; EC50 [5]: 37400 nM; inhibition at 10 µM [4]: 14%; EC50 [6]: 68000 nM; Ratio [7]: 2.14
30 | COc1cc(/C=C/C(=O)N[C@@H](Cc2ccccc2)[C@H](O)CN(CC(C)C)S(=O)(=O)c2ccc(SC)cc2)ccc1O | 99.5 nM | 15.8 nM | 
31 | COc1ccc(S(=O)(=O)N(CC(C)C)C[C@@H](O)[C@H](Cc2ccccc2)NC(=O)/C=C/c2ccc(O)c(OC)c2)cc1 | 146 nM | 2.93 nM | 
32 | COc1ccc(S(=O)(=O)N(CC(C)C)C[C@@H](O)[C@H](Cc2ccccc2)NC(=O)/C=C/c2ccc(O)c(O)c2)cn1 | 35.5 nM | 2.86 nM | 
33 | COc1ccc(S(=O)(=O)N(C[C@@H](O)[C@H](Cc2ccccc2)NC(=O)/C=C/c2ccc(O)c(OC)c2)C(C)C)cc1 | 87.5 nM | 98.8 nM | 
34 | COc1cc(/C=C/C(=O)N[C@@H](Cc2ccccc2)[C@H](O)CN(CC(C)C)S(=O)(=O)c2ccc(N)cc2)ccc1O | 43.5 nM | 3.09 nM | 
35 | CCCN(C[C@@H](O)[C@H](Cc1ccccc1)NC(=O)/C=C/c1ccc(O)c(OC)c1)S(=O)(=O)c1ccc(OC)cc1 | 106 nM | 24.1 nM | 
36 | CCCN(C[C@@H](O)[C@H](Cc1ccccc1)NC(=O)/C=C/c1cc(OC)c(O)c(OC)c1)S(=O)(=O)c1ccc(OC)cc1 | 90.5 nM | 36.7 nM | 
37 | COc1ccc(S(=O)(=O)N(CC(C)C)C[C@@H](O)[C@H](Cc2ccccc2)NC(=O)CCc2cc(OC)c(O)cc2OC)cc1 | 73 nM | 104 nM | 
38 | COc1ccc(S(=O)(=O)N(CC(C)C)C[C@@H](O)[C@H](Cc2ccccc2)NC(=O)/C=C/c2cc(OC)c(O)c(OC)c2)cn1 | 11.5 nM | 69.5 nM | 
39 | COc1ccc(S(=O)(=O)N(C[C@@H](O)[C@H](Cc2ccccc2)NC(=O)CCc2cc(OC)c(O)cc2OC)C2CC2)cc1 | 9 nM | 161 nM | 
40 | CCCN(C[C@@H](O)[C@H](Cc1ccccc1)NC(=O)/C=C/c1ccc(O)c(O)c1)S(=O)(=O)c1ccc(OC)cc1 | 53.5 nM | 2.55 nM | 
41 | COc1ccc(S(=O)(=O)N(C[C@@H](O)[C@H](Cc2ccccc2)NC(=O)/C=C/c2ccc(O)c(OC)c2)C2CC2)cc1 | 43.5 nM | 97.6 nM | 
42 | COc1ccc(S(=O)(=O)N(CC(C)C)C[C@@H](O)[C@H](Cc2ccccc2)NC(=O)CCc2ccc(O)c(O)c2)cc1 | 3.5 nM | 0.39 nM | 
43 | COc1ccc(S(=O)(=O)N(C[C@@H](O)[C@H](Cc2ccccc2)NC(=O)CCc2ccc(O)c(O)c2)C2CC2)cc1 | 45.5 nM | 4.04 nM | 
44 | CCCN(C[C@@H](O)[C@H](Cc1ccccc1)NC(=O)CCc1cc(OC)c(O)cc1OC)S(=O)(=O)c1ccc(OC)cc1 | 6.5 nM | 86.4 nM | 

From ChEMBL document CHEMBL4825676, “Design and biological evaluation of cinnamic and phenylpropionic amide derivatives as novel dual inhibitors of HIV-1 protease and reverse transcriptase” (Eur J Med Chem, 2021)
